# Experimental data reported in ChEMBL document CHEMBL3085764, “Azole-carbodithioate hybrids as vaginal anti-Candida contraceptive agents: design, synthesis and docking studies” (Eur J Med Chem, 2013).
# Assays:
# [1] = Spermicidal activity in human semen assessed as sperm immobilization at 1.0 % w/v up to 30 seconds by phase contrast microscopy; format: functional
# [2] = test system: Trichophyton mentagrophytes; experiment: Antifungal activity against Trichophyton mentagrophytes after 48 hrs by broth microdilution technique; format: functional, organism-based
# Summary of the method: (§1)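 MIC by broth microdilution following NCCLS guidelines, in RPMI 1640 buffered with MOPS. Starting inoculum 1-5 × 10^3 CFU/mL. Plates incubated at 35 °C. MIC and IC50 read spectrophotometrically at 492 nm after 48 h.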
# Klebsiella pneumoniae = experiment: Antibacterial activity against Klebsiella pneumoniae after 48 hrs by broth microdilution technique; format: functional
# Summary of the method: (§2)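 Broth microdilution following NCCLS guidelines in Mueller Hinton broth. Inoculum held at 1-5 × 10^3 cfu/mL. Plates incubated at 35 °C in a moist, dark chamber for 48 h. MIC and IC50 read spectrophotometrically at 492 nm.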
# Candida albicans [3] = experiment: Antifungal activity against Candida albicans clinical isolate after 48 hrs by broth microdilution technique; format: functional, organism-based; summary of the method: as §1
# Candida albicans [4] = experiment: Antifungal activity against Candida albicans MTCC 183 after 48 hrs by broth microdilution technique; format: functional, organism-based; settings: MTCC 183, 48 h; summary of the method: as §1
# Aspergillus fumigatus = experiment: Antifungal activity against Aspergillus fumigatus after 48 hrs by broth microdilution technique; format: functional, organism-based; summary of the method: as §1
# Candida albicans [5] = experiment: Antifungal activity against Candida albicans clinical isolate CDRI after 48 hrs by broth microdilution technique; format: functional, organism-based; summary of the method: as §1
# Trichomonas vaginalis = experiment: Trichomonacidal activity against Trichomonas vaginalis after 48 hrs by trypan blue exclusion assay; format: functional; settings: read-out: MEC
# Summary of the method: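 T. vaginalis in log phase, grown in TYM with 10% FCS, vitamin mixture and penicillin/streptomycin at 37 °C. DMSO stocks ([…]) serially diluted in TYM down to 0.1 µg/mL; DMSO/TYM vehicle controls. 5 × 10^4 trophozoites added and incubated anaerobically at 37 °C. Viability checked by trypan blue from 3 to 48 h. MIC = lowest concentration killing all cells by 48 h. Three repeats.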
# Candida parapsilosis = experiment: Antifungal activity against Candida parapsilosis ATCC 22019 after 48 hrs by broth microdilution technique; format: functional, organism-based; settings: Lodderomyces parapsilosis, ATCC 22019, 48 h; summary of the method: as §1
# Pseudomonas aeruginosa = experiment: Antibacterial activity against Pseudomonas aeruginosa ATCC BAA-427 after 48 hrs by broth microdilution technique; format: functional; settings: ATCC BAA-427, 48 h; summary of the method: as §2
# Escherichia coli = experiment: Antibacterial activity against Escherichia coli ATCC 9637 after 48 hrs by broth microdilution technique; format: functional; settings: ATCC 9637, 48 h; summary of the method: as §2
# Staphylococcus aureus = experiment: Antibacterial activity against Staphylococcus aureus ATCC 25923 after 48 hrs by broth microdilution technique; format: functional; settings: ATCC 25923, 48 h; summary of the method: as §2
# Sporothrix schenckii = experiment: Antifungal activity against Sporothrix schenckii after 48 hrs by broth microdilution technique; format: functional, organism-based; summary of the method: as §1
# Candida albicans [6] = experiment: Antifungal activity against Candida albicans ATCC 10231 after 48 hrs by broth microdilution technique; format: functional, organism-based; settings: ATCC 10231, 48 h; summary of the method: as §1
# Cryptococcus neoformans = experiment: Antifungal activity against Cryptococcus neoformans after 48 hrs by broth microdilution technique; format: functional, organism-based; summary of the method: as §1
# [7] = Spermicidal activity in human semen assessed as sperm immobilization at 0.1 % w/v up to 30 seconds by phase contrast microscopy; format: functional
# Candida albicans [8] = experiment: Antifungal activity against Candida albicans after 48 hrs by broth microdilution technique; format: functional, organism-based; summary of the method: as §1
SMILES,Activity [1] [%],IC50 [2] [µg/mL],MIC (Klebsiella pneumoniae) [µg/mL],IC50 (Candida albicans [3]) [µg/mL],IC50 (Candida albicans [4]) [µg/mL],IC50 (Aspergillus fumigatus) [µg/mL],IC50 (Candida albicans [5]) [µg/mL],minimal effective concentration (Trichomonas vaginalis) [µg/mL],IC50 (Candida parapsilosis) [µg/mL],MIC (Pseudomonas aeruginosa) [µg/mL],MIC (Escherichia coli) [µg/mL],MIC (Staphylococcus aureus) [µg/mL],IC50 (Sporothrix schenckii) [µg/mL],IC50 (Candida albicans [6]) [µg/mL],IC50 (Cryptococcus neoformans) [µg/mL],Activity [7] [%],IC50 (Candida albicans [8]) [µg/mL]
CSC(=S)n1ccnc1,100,> 50,≥ 50,> 50,> 50,> 50,> 50,> 200,> 50,≥ 50,≥ 50,≥ 50,> 50,> 50,> 50,0,5.75
N#CCCCSC(=S)n1ccnc1,100,–,≥ 50,10.8,> 50,> 50,43.5,> 200,5.27,≥ 50,≥ 50,≥ 50,> 50,> 50,> 50,92,> 50
C=CCSC(=S)n1ccnc1,100,4.43,≥ 50,1.8,6.79,> 50,3.94,> 200,2.09,≥ 50,≥ 50,≥ 50,4.96,7.26,5.75,0,> 50
CCCCCCCCSC(=S)n1ccnc1,100,1.48,≥ 50,1.06,4.61,6.21,31.4,> 200,> 50,≥ 50,≥ 50,≥ 50,–,7.68,> 50,80,5.72
CCCCCCCCCCCCCCCCSC(=S)n1ccnc1,100,18.4,≥ 50,> 50,> 50,> 50,> 50,> 200,> 50,≥ 50,≥ 50,≥ 50,> 50,> 50,> 50,0,> 50
O=C1c2ccccc2C(=O)N1CCSC(=S)n1ccnc1,100,6.15,≥ 50,16,11.1,> 50,30.9,> 200,> 50,≥ 50,≥ 50,≥ 50,4.17,19.5,28.6,0,5.45
CSC(=S)n1ccnc1C,100,11.7,≥ 50,25.9,37.3,> 50,> 50,> 200,> 50,≥ 50,≥ 50,≥ 50,4.41,36.8,9.1,0,7.24
Cc1nccn1C(=S)SCCCC#N,95,24.9,≥ 50,> 50,41,> 50,47.7,> 200,> 50,≥ 50,≥ 50,≥ 50,> 50,> 50,> 50,0,36
C=CCSC(=S)n1ccnc1C,100,> 50,≥ 50,2.1,3.61,18.1,7.26,> 200,10.2,≥ 50,≥ 50,≥ 50,1.5,4.53,3.35,0,2.21
CCCCCCCCSC(=S)n1ccnc1C,100,> 50,≥ 50,> 50,> 50,> 50,19,> 200,> 50,≥ 50,≥ 50,≥ 50,4.47,> 50,> 50,100,7.21
CCCCCCCCCCCCCCCCSC(=S)n1ccnc1C,95,7.07,≥ 50,> 50,> 50,> 50,> 50,> 200,> 50,≥ 50,≥ 50,≥ 50,> 50,> 50,> 50,0,> 50
C=CCSC(=S)n1cncn1,100,> 50,≥ 50,> 50,> 50,> 50,45.5,> 200,> 50,≥ 50,≥ 50,≥ 50,5.78,> 50,> 50,0,2.53
N#CCCCSC(=S)n1cnc2ccccc21,100,–,≥ 50,> 50,> 50,> 50,3.86,> 200,> 50,≥ 50,≥ 50,≥ 50,–,> 50,> 50,0,> 50
C=CCSC(=S)n1cnc2ccccc21,100,> 50,≥ 50,> 50,40.1,> 50,39.3,> 200,> 50,≥ 50,≥ 50,≥ 50,–,> 50,> 50,0,> 50
CCCCSC(=S)n1cnc2ccccc21,100,1.4,≥ 50,> 50,21.8,> 50,37.4,> 200,> 50,≥ 50,≥ 50,≥ 50,> 50,> 50,> 50,0,6.39
CCCCCCCCSC(=S)n1cnc2ccccc21,95,> 50,≥ 50,> 50,> 50,> 50,> 50,> 200,> 50,≥ 50,≥ 50,≥ 50,> 50,> 50,> 50,0,> 50
Cn1nnc2ccccc21,0,> 50,≥ 50,> 50,> 50,> 50,> 50,> 200,> 50,≥ 50,≥ 50,≥ 50,1.58,> 50,> 50,0,> 50
OC(Cn1cncn1)(Cn1cncn1)c1ccc(F)cc1F [FLUCONAZOLE],–,0.06,–,–,0.21,0.38,–,–,0.46,–,–,–,0.08,–,–,–,–
Cc1ncc([N+](=O)[O-])n1CCO [METRONIDAZOLE],0,–,–,–,–,–,–,2,–,–,–,–,–,–,–,0,–
